From PubChem
Rows were chosen to be rich in hits. Some 3.5% of all compounds tested hit in one or more screens of this group.
MrgX1 allo act = allosterically activates human MrgX1 receptor signaling | AID 588675 | MrgX1-HEK293, Fluo-4 calcium flux, FDSS; stronger effect = higher value | actives 0.63% (n = 310,000) | Q96LB2 | B-score at 10 µM;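 active = plate-corrected calcium response at least 3 library SD above typical, normal starting fluorescence, not activating the receptor alone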;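 note: compound read alongside a low EC10 to EC30 dose of BAM8-22 agonist; peak minus trough fluorescence over baseline measured at the second addition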
Target sequence (Q96LB2 whole entry, looked up): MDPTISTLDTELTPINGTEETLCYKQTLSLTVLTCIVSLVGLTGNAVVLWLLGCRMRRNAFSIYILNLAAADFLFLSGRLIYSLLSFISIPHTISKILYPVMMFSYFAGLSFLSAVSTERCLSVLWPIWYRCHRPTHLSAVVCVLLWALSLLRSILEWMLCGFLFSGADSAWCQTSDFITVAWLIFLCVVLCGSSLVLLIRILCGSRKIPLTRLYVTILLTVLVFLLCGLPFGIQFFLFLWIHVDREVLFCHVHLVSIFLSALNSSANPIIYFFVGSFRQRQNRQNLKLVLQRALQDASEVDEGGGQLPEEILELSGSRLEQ
RGS4 act = RGS4 potentiation or activation | HEK293 M3R/inducible RGS4, carbachol calcium flux Fluo4; stronger effect = lower value | B-score at 10 µM | actives 0.92% (n = 310,000) | AID 463111;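 active = B-score of the integrated calcium signal more than 4 SD below the library mean, with starting fluorescence not abnormally high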;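 note: negative B-score means reduced calcium response which marks RGS4 activation or potentiation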
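Assay system: Inducible-RGS4 HEK293 cells carrying M3 receptor | Schedule: Compound preincubation 20 min at room temperature before agonist | Signal: Kinetic calcium fluorescence imaging with Fluo4-AM dye, 2 µM | Read-out basis: B score from integrated fluorescence ratio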
MrgX1 antagonist = human MrgX1 receptor antagonism, primary screen; Q96LB2; actives 1.3% (n = 310,000); MRGX1-HEK293 calcium flux, Fluo-4, BAM8-22 antagonism; stronger effect = lower value; B-score at 10 µM;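 active = calcium-response B-score plate-corrected more than 3 library SD below zero, starting fluorescence within 5 deviations, no agonist response on first addition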;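 note: peak minus trough fluorescence over baseline after final BAM8-22 challenge near maximal dose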
MrgX1 ag = agonists of human MrgX1 receptor; MrgX1-HEK293 cells, Fluo-4 calcium fluorescence, agonist mode; stronger effect = higher value; actives 0.44% (n = 310,000); B-score at 10 µM;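 active = calcium response B-score plate-corrected fluorescence ratio at least 3 library SD, with starting fluorescence B-score inside 5 SD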
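times = overnight plating, then 30 min 37 °C plus 30 min room-temperature dye loading | assay system = stable human MrgX1 HEK293 cell line | input = fifteen thousand cells per well | signal = kinetic calcium dye fluorescence, Fluo-4 NW | dosing = compound delivered in addition one of three | read-out = B-scored fluorescence response ratio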
RGS4 block = human RGS4 inhibition; actives 0.45% (n = 310,000); B-score at 10 µM; P49798; HEK293 M3R/RGS4 inducible, Fluo-4 calcium flux; stronger effect = higher value; triggered by carbachol at its EC20;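 active = B-score, a plate-corrected calcium signal, over three deviations above library mean, with baseline fluorescence within five deviations of library mean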;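 note: RGS4 expression induced by doxycycline in cells with stable M3 receptor; B-score is computed from the integrated fluorescence ratio over baseline after carbachol; higher B-score means a larger calcium signal and so more RGS4 inhibition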
Large screens that a line does not name were inactive.

Cc1ccc(N2C(=O)C(O)(C(F)(F)F)C3=C2CC(C)(C)CC3=O)cc1C (configuration not stated)	none
C=CC[n+]1c(-c2ccc(OC)c(OC)c2)csc1NNC(=O)Nc1ccccc1	MrgX1 antagonist -4.6
N#CCC(=O)N1CCN(C=O)CC1	MrgX1 antagonist -5.5
CCCCNC(=O)COC(=O)CCC(=O)c1ccc(F)cc1	MrgX1 antagonist -6.1
CCN1C(=O)/C(=C\N2CCN(C)CC2)SC1=S	MrgX1 antagonist -4.6
CC(C)c1ccc(/C=C/C(=O)NC(=S)Nc2ccc(CN3CCOCC3)cc2)cc1	RGS4 act -8.8
O=C(N/N=C/c1ccc(-c2ccc(Cl)c(C(=O)O)c2)o1)c1cc2c(ccc3ccccc32)o1	MrgX1 antagonist -9.81
COCCCN1C(=O)c2[nH]nc(-c3ccccc3O)c2C1c1cccc(Cl)c1 (configuration not stated)	none
COc1ccc(-c2n(CC(=O)OC3CC(C)CCC3C(C)C)c3ccccc3[n+]2C)cc1 (configuration not stated)	RGS4 act -7.3 (no result: MrgX1 allo act, MrgX1 antagonist, MrgX1 ag)
Cc1cc2nc(-c3ccc(=O)[nH]c3)n(Cc3ccccc3)c2cc1C	none
CN(C)S(=O)(=O)N(CC(=O)NCCSCc1ccc(Cl)cc1)c1ccccc1	MrgX1 antagonist -7.8
O=CN/N=C/c1c(O)ccc2ccccc12	MrgX1 antagonist -5
N#Cc1ccccc1NS(=O)(=O)c1cc2c3c(c1)CCC(=O)N3CCC2	none
CCCCCn1c(SCc2ccncc2)nc2cc(C(=O)NCc3ccco3)ccc2c1=O	RGS4 act -8.03
COc1ccc2cc(C(=O)C3CCCN(C(=O)/C=C/c4ccccn4)C3)ccc2c1 (configuration not stated)	none
Oc1ccccc1N1CCN(c2ncnc3scc(-c4ccc(F)cc4)c23)CC1	none
CC(NC(=O)COc1cccnc1[N+](=O)[O-])c1ccc(Cl)cc1 (configuration not stated)	RGS4 act -8.1
NS(=O)(=O)c1ccc(CCNC(=S)NC2CCCCC2)cc1	none
CCCN1CCC(=O)N([C@H](CN=[N+]=[N-])CC(C)C)CC1	none
CCOc1ccc(C(=O)NCCCN(CC)CC)cc1	MrgX1 antagonist -5.4
COc1cc(CNC(C)(C)C)cc(Br)c1OCc1cccs1	MrgX1 antagonist -6.14
Cc1ccc(SCc2nc3ncccn3c2Br)cc1	RGS4 act -7.57
COc1ccc(-c2nc(CSCC(=O)NCc3ccco3)c(C)o2)cc1	MrgX1 antagonist -5.4
Cc1ncc(CN2CCCC(C(=O)Nc3ccc(-c4cscn4)cc3)C2)cn1 (configuration not stated)	none
O=C1NC(=S)S/C1=C1\Sc2ccccc2N1CCCS(=O)(=O)O	MrgX1 antagonist -4.8
O=C(O)/C=C/c1ccc([N+](=O)[O-])o1	MrgX1 antagonist -5.2
Cc1ccsc1/C=c1\sc2ncnn2c1=O	MrgX1 allo act 6.58
O=C(NN1C(=O)/C(=C/c2ccc(O)cc2)SC1=S)c1ccccc1O	MrgX1 antagonist -7.79
Cc1ccc(-c2ccc(SCC(=O)Nc3cc(C)on3)nn2)cc1	none
O=C(NCCN1CCOCC1)c1cc2ccccc2o1	none
O=C1C(=O)N(C/C=C/c2ccccc2)c2ccccc21	none
COC(=O)Cn1c(=O)c2c(nc3n2CCCN3CCc2ccccc2)n(C)c1=O	none
Nc1ccccc1Sc1c[nH]c2ccccc12	none
COC(=O)C1=C(C)N(C)C(=O)NC1c1ccc(C)cc1 (configuration not stated)	none
Cc1cc(C)n(C(=O)c2c([N+](=O)[O-])c(C)nn2C)n1	MrgX1 antagonist -7.7
CCOC(=O)N1CCN(S(=O)(=O)c2ccc(C(=O)N(CCCN(C)C)c3nc4ccc(Cl)cc4s3)cc2)CC1	none
CCOc1cccc(CNCCO)c1OCc1ccc(Cl)cc1Cl	none
COc1ccc(NC(=O)CN2CCc3ccccc3C2)c([N+](=O)[O-])c1	none
